In general, IC50 refers to the point on the concentration scale where inhibition reaches its midpoint. Broadly, the Ki is a dissociation constant, usually derived from enzyme kinetics or from competition with a known ligand.

The record followed here is ChEMBL document CHEMBL1134320, “Structure of protein tyrosine phosphatase 1B in complex with inhibitors bearing two phosphotyrosine mimetics” (J Med Chem, 2001).

For assay [1], the target named is T1, Receptor-type tyrosine-protein phosphatase C (Homo sapiens, UniProt P08575).
T1 sequence (P08575 whole entry): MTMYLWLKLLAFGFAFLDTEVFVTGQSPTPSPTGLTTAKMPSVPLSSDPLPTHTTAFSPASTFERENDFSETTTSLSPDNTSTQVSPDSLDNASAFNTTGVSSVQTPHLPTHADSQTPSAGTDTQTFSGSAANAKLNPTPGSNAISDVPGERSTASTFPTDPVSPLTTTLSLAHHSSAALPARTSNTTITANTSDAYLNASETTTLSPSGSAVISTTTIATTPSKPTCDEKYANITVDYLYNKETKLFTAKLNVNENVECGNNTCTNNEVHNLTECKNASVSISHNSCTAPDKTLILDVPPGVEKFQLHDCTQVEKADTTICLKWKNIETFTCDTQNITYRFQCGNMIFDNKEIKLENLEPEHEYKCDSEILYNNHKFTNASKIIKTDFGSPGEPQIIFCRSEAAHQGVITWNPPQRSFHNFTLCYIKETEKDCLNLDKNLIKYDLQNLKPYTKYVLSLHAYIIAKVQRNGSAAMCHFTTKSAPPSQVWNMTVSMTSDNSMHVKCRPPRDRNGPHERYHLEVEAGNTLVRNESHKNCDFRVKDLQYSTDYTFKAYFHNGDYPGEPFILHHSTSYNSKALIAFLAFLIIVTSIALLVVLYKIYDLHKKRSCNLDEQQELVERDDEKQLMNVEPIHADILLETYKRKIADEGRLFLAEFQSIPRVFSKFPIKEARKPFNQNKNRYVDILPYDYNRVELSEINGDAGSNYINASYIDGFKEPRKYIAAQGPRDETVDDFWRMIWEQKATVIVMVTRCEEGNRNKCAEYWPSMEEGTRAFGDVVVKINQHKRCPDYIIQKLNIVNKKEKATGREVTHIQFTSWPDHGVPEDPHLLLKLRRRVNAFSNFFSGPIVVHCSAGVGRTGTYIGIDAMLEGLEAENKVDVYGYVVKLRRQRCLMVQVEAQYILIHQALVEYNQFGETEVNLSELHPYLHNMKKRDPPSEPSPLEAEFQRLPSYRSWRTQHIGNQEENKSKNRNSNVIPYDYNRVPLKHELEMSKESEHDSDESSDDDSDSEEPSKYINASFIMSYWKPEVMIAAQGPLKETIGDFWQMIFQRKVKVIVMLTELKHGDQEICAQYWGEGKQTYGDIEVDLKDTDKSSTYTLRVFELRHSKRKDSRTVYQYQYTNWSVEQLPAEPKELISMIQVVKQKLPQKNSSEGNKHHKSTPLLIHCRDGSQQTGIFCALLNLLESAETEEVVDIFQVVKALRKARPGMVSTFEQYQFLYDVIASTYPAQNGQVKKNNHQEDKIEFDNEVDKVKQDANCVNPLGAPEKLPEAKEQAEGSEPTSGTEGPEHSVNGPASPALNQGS
The assay is described as follows: Inhibitory activity against Protein tyrosine phosphatase CD45. Put shortly:
(§1)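 Phosphatase activity was read with 3,6-fluorescein diphosphate (FDP) as substrate, at roughly the KM concentration for each enzyme. IC50 came from 10 inhibitor concentrations fitted to a four-parameter equation, with errors under 10%. Constructs: flag-PTP1B (1–320); flag-CD45 intracellular domain; GST-PTPβ, GST-SHP1 and GST-SHP2; human recombinant TCPTP from E. coli; flag-CDC25a from baculovirus-infected Sf9 cells.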

The target in assay [2] is T2, Tyrosine-protein phosphatase non-receptor type 1 (Homo sapiens, UniProt P18031).
T2 sequence (P18031 whole entry): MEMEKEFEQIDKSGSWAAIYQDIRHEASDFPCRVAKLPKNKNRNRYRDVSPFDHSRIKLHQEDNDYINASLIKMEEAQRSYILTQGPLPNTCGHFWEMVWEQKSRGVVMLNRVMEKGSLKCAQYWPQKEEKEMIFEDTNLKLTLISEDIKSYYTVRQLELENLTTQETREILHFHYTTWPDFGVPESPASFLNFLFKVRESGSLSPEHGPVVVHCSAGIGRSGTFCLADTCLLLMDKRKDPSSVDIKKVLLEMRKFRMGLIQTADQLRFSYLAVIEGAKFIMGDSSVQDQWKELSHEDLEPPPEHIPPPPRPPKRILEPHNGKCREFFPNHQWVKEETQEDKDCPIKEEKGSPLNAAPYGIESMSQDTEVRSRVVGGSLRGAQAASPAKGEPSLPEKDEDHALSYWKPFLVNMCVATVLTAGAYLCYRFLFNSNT
The assay is described as follows: Inhibitory activity against Protein tyrosine phosphatase 1B (PTP1B). Summed up:
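Phosphatase activity was read with 3,6-fluorescein diphosphate (FDP) as substrate, at roughly the KM concentration for each enzyme. Constructs: flag-PTP1B (1–320); flag-CD45 intracellular domain; GST-PTPβ, GST-SHP1 and GST-SHP2; human recombinant TCPTP from E. coli; flag-CDC25a from baculovirus-infected Sf9 cells.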

In assay [3] the target is Receptor-type tyrosine-protein phosphatase beta (Homo sapiens, UniProt P23467). As to the kind of experiment: Inhibitory activity against Protein tyrosine phosphatase PTPbeta. Put shortly: as §1
The target of assay [4] is Tyrosine-protein phosphatase non-receptor type 6 (Homo sapiens, UniProt P29350). The assay is described as follows: Inhibitory activity against Protein tyrosine phosphatase SHP-1. Put shortly: as §1
Assay [5] has as its target T3, Tyrosine-protein phosphatase non-receptor type 11 (Homo sapiens, UniProt Q06124).
T3 sequence (Q06124 whole entry): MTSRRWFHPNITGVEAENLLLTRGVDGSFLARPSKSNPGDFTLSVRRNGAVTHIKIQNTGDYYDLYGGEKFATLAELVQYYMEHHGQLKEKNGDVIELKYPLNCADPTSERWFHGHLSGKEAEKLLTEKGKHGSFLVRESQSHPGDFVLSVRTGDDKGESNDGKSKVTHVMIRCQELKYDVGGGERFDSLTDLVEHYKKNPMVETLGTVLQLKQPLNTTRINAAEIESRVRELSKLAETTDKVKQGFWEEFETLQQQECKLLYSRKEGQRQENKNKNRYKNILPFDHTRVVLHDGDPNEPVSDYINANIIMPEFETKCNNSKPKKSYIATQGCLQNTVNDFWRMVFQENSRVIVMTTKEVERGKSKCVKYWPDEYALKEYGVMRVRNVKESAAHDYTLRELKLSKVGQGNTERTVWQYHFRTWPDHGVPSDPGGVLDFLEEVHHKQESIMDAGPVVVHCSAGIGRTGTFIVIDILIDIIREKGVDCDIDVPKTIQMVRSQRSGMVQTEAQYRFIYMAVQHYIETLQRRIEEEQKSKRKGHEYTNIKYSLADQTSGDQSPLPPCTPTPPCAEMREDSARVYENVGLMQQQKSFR
The assay is described as follows: Inhibitory activity against Protein tyrosine phosphatase SHP-2. Summed up:
as §1

Assay [6] has as its target T4, Tyrosine-protein phosphatase non-receptor type 2 (Homo sapiens, UniProt P17706).
T4 sequence (P17706 whole entry): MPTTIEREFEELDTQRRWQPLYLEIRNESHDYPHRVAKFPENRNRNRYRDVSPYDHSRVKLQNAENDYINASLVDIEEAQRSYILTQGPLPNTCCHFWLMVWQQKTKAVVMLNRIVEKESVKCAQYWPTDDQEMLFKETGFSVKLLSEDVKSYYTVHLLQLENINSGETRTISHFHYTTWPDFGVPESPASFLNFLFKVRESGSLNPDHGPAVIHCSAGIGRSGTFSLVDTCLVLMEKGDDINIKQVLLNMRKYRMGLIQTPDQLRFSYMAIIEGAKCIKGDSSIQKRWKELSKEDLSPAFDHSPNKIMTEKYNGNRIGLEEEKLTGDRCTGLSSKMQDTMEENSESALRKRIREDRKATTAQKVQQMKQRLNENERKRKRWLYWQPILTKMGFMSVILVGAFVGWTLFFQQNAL
As to the kind of experiment: Inhibitory activity against Protein tyrosine phosphatase TCPTP. Summed up:
as §1

The target of assay [7] is T5, M-phase inducer phosphatase 1 (Homo sapiens, UniProt P30304).
T5 sequence (P30304 whole entry): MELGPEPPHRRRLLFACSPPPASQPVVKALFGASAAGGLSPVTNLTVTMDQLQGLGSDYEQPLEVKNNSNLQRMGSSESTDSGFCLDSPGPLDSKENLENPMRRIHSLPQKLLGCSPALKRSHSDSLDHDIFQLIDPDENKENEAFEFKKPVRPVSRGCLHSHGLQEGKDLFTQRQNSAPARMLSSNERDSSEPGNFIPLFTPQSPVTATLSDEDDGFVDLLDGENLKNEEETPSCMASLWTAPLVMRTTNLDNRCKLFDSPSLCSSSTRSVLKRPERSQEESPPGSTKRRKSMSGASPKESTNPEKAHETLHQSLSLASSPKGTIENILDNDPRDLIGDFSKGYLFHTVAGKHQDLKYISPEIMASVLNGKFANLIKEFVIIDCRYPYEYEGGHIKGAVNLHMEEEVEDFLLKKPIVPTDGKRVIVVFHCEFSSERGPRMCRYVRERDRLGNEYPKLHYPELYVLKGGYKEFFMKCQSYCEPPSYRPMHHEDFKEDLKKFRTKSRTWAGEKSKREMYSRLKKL
The assay is described as follows: Inhibitory activity against Protein tyrosine phosphatase cell division cycle 25A. Put shortly:
as §1

Assay [8] deals with T2, Tyrosine-protein phosphatase non-receptor type 1. The assay is described as follows: Binding affinity towards the site of PTP1B enzyme.
For assay [9] the target is unchanged. The assay is described as follows: Binding affinity towards the binding site in PTP1B enzyme.
Assay [10] deals with T6, Tyrosine-protein phosphatase non-receptor type 4 (Homo sapiens, UniProt P29074).
T6 sequence (P29074 whole entry): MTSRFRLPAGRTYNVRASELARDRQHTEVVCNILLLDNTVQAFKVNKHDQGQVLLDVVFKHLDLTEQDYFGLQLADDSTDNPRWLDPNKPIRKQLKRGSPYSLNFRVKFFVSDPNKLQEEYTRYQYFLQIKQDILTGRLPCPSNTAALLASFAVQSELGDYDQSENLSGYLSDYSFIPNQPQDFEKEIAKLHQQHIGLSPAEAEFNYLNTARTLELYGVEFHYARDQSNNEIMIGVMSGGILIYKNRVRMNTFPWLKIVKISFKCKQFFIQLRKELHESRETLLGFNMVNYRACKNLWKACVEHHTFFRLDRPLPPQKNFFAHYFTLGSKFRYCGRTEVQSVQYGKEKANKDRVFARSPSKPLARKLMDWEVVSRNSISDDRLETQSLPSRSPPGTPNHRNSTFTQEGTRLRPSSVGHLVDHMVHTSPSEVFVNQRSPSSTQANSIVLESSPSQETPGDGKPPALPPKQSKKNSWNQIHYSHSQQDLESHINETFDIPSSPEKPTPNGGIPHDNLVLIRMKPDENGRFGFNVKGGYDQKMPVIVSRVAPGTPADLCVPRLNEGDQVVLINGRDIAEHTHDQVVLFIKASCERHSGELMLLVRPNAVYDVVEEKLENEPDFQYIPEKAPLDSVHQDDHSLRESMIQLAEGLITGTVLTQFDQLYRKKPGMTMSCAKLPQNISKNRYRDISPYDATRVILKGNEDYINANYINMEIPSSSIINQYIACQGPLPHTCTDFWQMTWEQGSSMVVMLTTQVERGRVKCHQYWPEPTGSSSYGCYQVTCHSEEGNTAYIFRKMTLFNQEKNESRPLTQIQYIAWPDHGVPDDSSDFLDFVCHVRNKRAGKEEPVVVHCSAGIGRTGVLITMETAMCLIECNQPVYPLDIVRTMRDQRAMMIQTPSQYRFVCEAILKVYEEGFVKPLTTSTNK
The assay is described as follows: Inhibitory activity against Protein tyrosine phosphatase PTPmeg-1.

Tyrosine-protein phosphatase non-receptor type 6, sequence (P29350 whole entry): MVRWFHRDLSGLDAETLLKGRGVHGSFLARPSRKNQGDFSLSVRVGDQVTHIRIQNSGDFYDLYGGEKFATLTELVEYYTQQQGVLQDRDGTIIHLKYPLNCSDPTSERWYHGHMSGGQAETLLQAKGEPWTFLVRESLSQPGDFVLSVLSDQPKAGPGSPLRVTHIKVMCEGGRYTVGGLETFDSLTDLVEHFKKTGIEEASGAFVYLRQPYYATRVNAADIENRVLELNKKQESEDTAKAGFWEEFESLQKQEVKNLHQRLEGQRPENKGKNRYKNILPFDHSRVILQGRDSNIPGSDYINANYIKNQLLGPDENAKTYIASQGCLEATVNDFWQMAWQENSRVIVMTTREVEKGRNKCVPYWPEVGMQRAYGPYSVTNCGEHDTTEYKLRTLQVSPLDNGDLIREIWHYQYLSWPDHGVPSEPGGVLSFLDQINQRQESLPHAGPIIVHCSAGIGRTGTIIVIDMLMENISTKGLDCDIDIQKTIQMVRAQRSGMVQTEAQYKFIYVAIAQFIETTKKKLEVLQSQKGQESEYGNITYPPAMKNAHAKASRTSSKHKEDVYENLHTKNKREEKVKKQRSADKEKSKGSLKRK
Receptor-type tyrosine-protein phosphatase beta, sequence (P23467 whole entry): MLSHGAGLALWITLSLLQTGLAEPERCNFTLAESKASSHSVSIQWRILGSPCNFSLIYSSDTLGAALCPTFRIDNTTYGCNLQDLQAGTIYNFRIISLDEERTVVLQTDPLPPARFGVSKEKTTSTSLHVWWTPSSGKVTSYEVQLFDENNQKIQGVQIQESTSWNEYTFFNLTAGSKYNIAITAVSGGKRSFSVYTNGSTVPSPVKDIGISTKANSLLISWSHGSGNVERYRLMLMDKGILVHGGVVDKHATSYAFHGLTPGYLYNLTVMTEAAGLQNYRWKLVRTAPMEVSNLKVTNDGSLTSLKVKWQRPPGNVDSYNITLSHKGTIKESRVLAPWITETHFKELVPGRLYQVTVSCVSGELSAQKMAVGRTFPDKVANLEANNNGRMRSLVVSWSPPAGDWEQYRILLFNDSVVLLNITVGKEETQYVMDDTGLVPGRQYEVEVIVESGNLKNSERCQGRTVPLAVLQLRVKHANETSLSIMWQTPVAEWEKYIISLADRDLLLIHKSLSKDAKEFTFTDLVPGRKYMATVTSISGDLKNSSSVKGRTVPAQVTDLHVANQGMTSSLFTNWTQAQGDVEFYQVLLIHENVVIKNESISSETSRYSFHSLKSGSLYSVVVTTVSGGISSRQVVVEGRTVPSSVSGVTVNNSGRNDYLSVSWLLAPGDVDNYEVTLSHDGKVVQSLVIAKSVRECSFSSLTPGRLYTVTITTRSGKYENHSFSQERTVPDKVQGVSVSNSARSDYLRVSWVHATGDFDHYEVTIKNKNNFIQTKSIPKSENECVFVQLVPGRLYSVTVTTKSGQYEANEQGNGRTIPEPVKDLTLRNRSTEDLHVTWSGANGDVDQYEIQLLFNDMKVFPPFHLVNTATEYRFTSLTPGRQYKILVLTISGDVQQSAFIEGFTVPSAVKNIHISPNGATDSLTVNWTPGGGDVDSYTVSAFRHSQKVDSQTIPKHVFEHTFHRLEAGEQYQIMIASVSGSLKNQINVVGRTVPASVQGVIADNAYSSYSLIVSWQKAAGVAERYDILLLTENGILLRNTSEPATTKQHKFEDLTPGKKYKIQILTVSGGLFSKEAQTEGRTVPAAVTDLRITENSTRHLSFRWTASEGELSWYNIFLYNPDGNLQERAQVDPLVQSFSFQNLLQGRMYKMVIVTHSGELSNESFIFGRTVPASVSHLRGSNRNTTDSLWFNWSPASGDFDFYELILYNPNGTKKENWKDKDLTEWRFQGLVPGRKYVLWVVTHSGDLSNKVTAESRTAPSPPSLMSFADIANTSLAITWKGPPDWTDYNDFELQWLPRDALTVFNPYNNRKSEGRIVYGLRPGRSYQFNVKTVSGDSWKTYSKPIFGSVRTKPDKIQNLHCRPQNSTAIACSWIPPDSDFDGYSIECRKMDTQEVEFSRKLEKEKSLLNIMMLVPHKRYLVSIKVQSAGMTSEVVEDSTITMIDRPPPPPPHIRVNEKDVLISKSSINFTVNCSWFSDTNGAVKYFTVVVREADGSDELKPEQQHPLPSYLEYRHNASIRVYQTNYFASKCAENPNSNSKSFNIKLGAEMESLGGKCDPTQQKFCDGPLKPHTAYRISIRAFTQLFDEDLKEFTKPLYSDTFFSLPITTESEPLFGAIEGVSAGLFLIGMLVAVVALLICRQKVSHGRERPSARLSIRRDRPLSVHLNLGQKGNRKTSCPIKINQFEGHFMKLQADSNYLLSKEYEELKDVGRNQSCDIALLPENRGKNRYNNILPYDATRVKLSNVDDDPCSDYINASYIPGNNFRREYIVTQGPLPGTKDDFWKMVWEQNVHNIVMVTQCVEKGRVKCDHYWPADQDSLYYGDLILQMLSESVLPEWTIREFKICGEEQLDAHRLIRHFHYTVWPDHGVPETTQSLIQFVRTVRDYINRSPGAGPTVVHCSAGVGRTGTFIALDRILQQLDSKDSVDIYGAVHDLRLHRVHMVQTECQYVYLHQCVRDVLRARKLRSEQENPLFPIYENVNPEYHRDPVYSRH

Turning to `O=P(O)(O)C(F)(F)c1ccc(COc2ccccc2OCc2ccc(C(F)(F)P(=O)(O)O)cc2)cc1`, the IC50 in assay [1] amounted to 42 µM; in assay [2] it was 1.7 µM; in [3], 77 µM; in [4], 15 µM; in assay [5], 60 µM; in assay [6], 3.2 µM. In [7], the IC50 stood at 163 µM.

Take `O=P(O)(O)C(F)(F)c1ccc(COCCOCc2ccc(C(F)(F)P(=O)(O)O)cc2)cc1`: the concentration for half-maximal inhibition (IC50) is 236 µM in assay [1]; 3.9 µM in assay [2]; 300 µM in [3]; 61 µM in [4]; 152 µM in assay [5]; 6.1 µM in [6].

Take `O=P(O)(O)C(F)(F)c1ccc(CCCCc2ccc(C(F)(F)P(=O)(O)O)cc2)cc1`: the IC50 in assay [1] is 198 µM; in assay [2], 4.4 µM; in [3] it was 342 µM; in assay [4], 31 µM; in [5], 91 µM; in [6], 6.4 µM. Moreover, in assay [8], the affinity corresponds to a Ki of 1.5 µM.

Turning to `O=C(CCc1ccc(C(F)(F)P(=O)(O)O)cc1)Nc1cc(NC(=O)CCc2ccc(C(F)(F)P(=O)(O)O)cc2)cc(C(=O)NCc2ccc(C(=O)O)cc2)c1`, the Ki in assay [9] came to 0.93 µM.

Regarding `O=P(O)(O)C(F)(F)c1ccc(COc2ccc(OCc3ccc(C(F)(F)P(=O)(O)O)cc3)cc2)cc1`, the IC50 was 14 µM in assay [1]; 4.2 µM in [2]; 15 µM in [3]; 146 µM in assay [10]; 6.3 µM in assay [4]; 16 µM in [5]. Further, the IC50 is 4.6 µM in assay [6] and 30 µM in assay [7].

With `O=P(O)(O)C(F)(F)c1ccc(COc2cccc(OCc3ccc(C(F)(F)P(=O)(O)O)cc3)c2)cc1`, the IC50 in [1] turned out to be 108 µM; in [2], 5.3 µM; in assay [3] it was 77 µM; in assay [4], 16 µM; in assay [5] it was 32 µM; in assay [6] it was 7.9 µM. The molecule further returned an IC50 in [7] of 163 µM.
